Reference: ChEMBL document CHEMBL3045525, “Synthesis and fungicidal activity of novel 2,5-disubstituted-1,3,4-oxadiazole derivatives” (2012)

Experiments:
Corynespora cassiicola [1] = assay: Fungicidal activity against Corynespora cassiicola infected in drug-pretreated cucumber two seeded leaves assessed as decrease in disease index at 500 ug/ml (acetone Rvb = 5.23 +/-0.88%); type: functional
In short: (§1)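 Greenhouse cucumber assay. Fungi kept on PDA at 4 °C and cultured at 24 ± 1 °C. Plants at the two-seed-leaf stage had leaves hand-sprayed at 500 μg/mL, then were inoculated and held at 24 ± 1 °C, >80% RH. Efficacy = (CK − PT)/CK × 100, from average disease indices.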

Rhizoctonia solani [2] = assay: Fungicidal activity against Rhizoctonia solani infected drug-pretreated cucumber two seeded leaves assessed as decrease in disease index at 500 ug/ml (acetone Rvb = 2.22 +/-0.79%); type: functional; in short: as §1
Botrytis cinerea [3] = assay: Fungicidal activity against Botryotinia fuckeliana infected in drug-pretreated cucumber two seeded leaves assessed as decrease in disease index at 500 ug/ml (acetone Rvb = 1.53 +/-0.21%); type: functional; in short: as §1
Cladosporium cucumerinum [4] = assay: Fungicidal activity against Cladosporium cucumerinum infected drug-pretreated cucumber two seeded leaves assessed as decrease in disease index at 500 ug/ml (acetone Rvb = 3.18 +/-0.75%); type: functional; in short: as §1
Cladosporium cucumerinum [5] = assay: Fungicidal activity against Cladosporium cucumerinum infected drug-pretreated cucumber two seeded leaves assessed as decrease in disease index at 40% EC formulation (acetone Rvb = 3.18 +/-0.75%)
Corynespora cassiicola [6] = assay: Fungicidal activity against Corynespora cassiicola infected in drug-pretreated cucumber two seeded leaves assessed as decrease in disease index at 75% WP formulation (acetone Rvb = 5.23 +/-0.88%); type: functional; in short: as §1
Rhizoctonia solani [7] = assay: Fungicidal activity against Rhizoctonia solani infected drug-pretreated cucumber two seeded leaves assessed as decrease in disease index at 3% AS formulation (acetone Rvb = 2.22 +/-0.79%); type: functional; in short: as §1
Botrytis cinerea [8] = assay: Fungicidal activity against Botryotinia fuckeliana infected in drug-pretreated cucumber two seeded leaves assessed as decrease in disease index at 40% SC formulation (acetone Rvb = 1.53 +/-0.21%); type: functional; in short: as §1

SMILES | Efficacy (Corynespora cassiicola [1]) [%] | Efficacy (Rhizoctonia solani [2]) [%] | Efficacy (Botrytis cinerea [3]) [%] | Efficacy (Cladosporium cucumerinum [4]) [%] | Efficacy (Cladosporium cucumerinum [5]) [%] | Efficacy (Corynespora cassiicola [6]) [%] | Efficacy (Rhizoctonia solani [7]) [%] | Efficacy (Botrytis cinerea [8]) [%]
COc1ccc(-c2nnc(-c3ccc(-c4ccccc4[N+](=O)[O-])o3)o2)cc1 | 48.61 | 48.48 | 92.68 | 15 | – | – | – | –
C[Si](Cn1cncn1)(c1ccc(F)cc1)c1ccc(F)cc1 [FLUSILAZOLE] | – | – | – | – | 95.56 | – | – | –
COc1ccc(C(=O)NNC(=O)c2ccc(-c3ccccc3[N+](=O)[O-])o2)cc1 | 28.35 | 56.45 | 35.5 | 2.61 | – | – | – | –
CC(=O)N1N=C(c2ccc(-c3ccccc3Cl)o2)OC1c1ccc(Br)cc1 (stereo not drawn) | 32.03 | 14.3 | 23.23 | 16.67 | – | – | – | –
CCC(=O)N1N=C(c2ccc(-c3ccc(F)cc3)o2)OC1c1ccccc1Cl (stereo not drawn) | 46.75 | 52.33 | -24.9 | 31.48 | – | – | – | –
CC(=O)N1N=C(c2ccc(-c3ccc(Cl)cc3)o2)OC1c1ccccc1 (stereo not drawn) | 35.29 | 69.09 | 70.71 | 45.61 | – | – | – | –
N#Cc1c(Cl)c(Cl)c(Cl)c(C#N)c1Cl [CHLOROTHALONIL] | – | – | – | – | – | 93.53 | – | –
COc1ccc(-c2nnc(-c3ccc(-c4ccc([N+](=O)[O-])cc4)o3)o2)cc1 | 10.59 | -3.97 | 47.83 | 12.35 | – | – | – | –
CCOc1ccc(C(=O)NNC(=O)c2ccc(-c3ccc([N+](=O)[O-])cc3)o2)cc1 | 38.24 | 71.9 | 79.13 | 28.35 | – | – | – | –
CCOc1ccc(C(=O)NNC(=O)c2ccc(-c3ccccc3[N+](=O)[O-])o2)cc1 | 18.82 | 78.93 | -43.27 | 10 | – | – | – | –
CCC(=O)N1N=C(c2ccc(-c3ccccc3Cl)o2)OC1c1ccc(Br)cc1 (stereo not drawn) | 41.18 | 63.87 | 13.91 | 23.98 | – | – | – | –
O=C(NNC(=O)c1ccccc1Cl)c1ccc(-c2ccc(F)cc2)o1 | 34.26 | 69.35 | 89.57 | 30.32 | – | – | – | –
CCOc1ccc(-c2nnc(-c3ccc(-c4ccc([N+](=O)[O-])cc4)o3)o2)cc1 | 25.49 | 63.47 | 77.78 | 16.48 | – | – | – | –
CCOc1ccc(-c2nnc(-c3ccc(-c4ccccc4[N+](=O)[O-])o3)o2)cc1 | 74.71 | 65.58 | 33.75 | 8.89 | – | – | – | –
Cc1ccc(C(=O)NNC(=O)c2ccc(-c3ccc(Cl)cc3)o2)cc1 | 50.87 | 19.8 | 4.35 | 29.8 | – | – | – | –
COc1ccc(C(=O)NNC(=O)c2ccc(-c3ccc([N+](=O)[O-])cc3)o2)cc1 | 36.36 | 24.45 | 29.9 | 57.89 | – | – | – | –
Cc1ccc(-c2nnc(-c3ccc(-c4ccc(Cl)cc4)o3)o2)cc1 | 28.24 | 24.13 | 42.38 | 5.85 | – | – | – | –
CC(=O)N1N=C(c2ccc(-c3ccccc3F)o2)OC1c1ccc(Cl)cc1 (stereo not drawn) | 28.85 | 66.28 | 18.89 | 31.11 | – | – | – | –
Fc1ccc(-c2ccc(-c3nnc(-c4ccccc4Cl)o3)o2)cc1 | 27.94 | 25.54 | 76.52 | 7.78 | – | – | – | –
O=[N+]([O-])c1ccccc1-c1ccc(-c2nnc(-c3ccc(Cl)cc3)o2)o1 | 15.17 | 94.38 | -30.02 | 17.2 | – | – | – | –
OCC1=C[C@H](N[C@H]2C[C@H](CO)[C@@H](O[C@@H]3O[C@H](CO)[C@@H](O)[C@H](O)[C@H]3O)[C@H](O)[C@H]2O)[C@H](O)[C@@H](O)[C@@H]1O [VALIDAMYCIN] | – | – | – | – | – | – | 93.68 | –
O=C(N/N=C/c1ccccc1Cl)c1ccc(-c2ccc(F)cc2)o1 | 13.87 | 8 | 72 | -22 | – | – | – | –
O=C(N/N=C/c1ccccc1)c1ccc(-c2ccc(Cl)cc2)o1 | 50.78 | 10.2 | 11 | -8.1 | – | – | – | –
O=C(NNC(=O)c1ccc(-c2ccccc2[N+](=O)[O-])o1)c1ccc(Cl)cc1 | 66.09 | 95.56 | 79.58 | 14.44 | – | – | – | –
O=C(N/N=C/c1ccc(Br)cc1)c1ccc(-c2ccccc2Cl)o1 | 28.79 | 57.85 | 91.76 | 19.75 | – | – | – | –
Cc1cc(C)nc(Nc2ccccc2)n1 [PYRIMETHANIL] | – | – | – | – | – | – | – | 69.57
CC(=O)N1N=C(c2ccc(-c3ccc(F)cc3)o2)OC1c1ccccc1Cl (stereo not drawn) | 28.72 | 31.03 | 76.28 | 40 | – | – | – | –
O=C(NNC(=O)c1ccc(-c2ccccc2Cl)o1)c1ccc(Br)cc1 | 8.24 | 49.42 | 24.64 | 14.2 | – | – | – | –
O=C(N/N=C/c1ccc(Cl)cc1)c1ccc(-c2ccccc2F)o1 | -3.05 | -5.2 | 27 | 37.3 | – | – | – | –
Clc1ccccc1-c1ccc(-c2nnc(-c3ccc(Br)cc3)o2)o1 | 90.59 | -1.16 | -2.61 | 17.9 | – | – | – | –
